In data set [1] the test system is hTERT-BJ. Kind of data set: Induction of autophagy in human hTERT-BJ cells transformed with hTert, small t, shRNAs against p53 and pRb and H-RasV12-ER assessed as increase in LC3-2 to LC3-1 ratio at 5 uM after 24 hrs by immunoblot analysis relative to control. The format is functional. The method in brief:
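Fully transformed BJ fibroblasts (hTert, small t, shRNAs to p53 and pRb, H-RasV12-ER) grown at 37 °C, 5% CO2 in 10% FBS medium; treated 24 h at 5 μM. Triton lysis, 14% SDS-PAGE, LC3 immunoblot; LC3-II/LC3-I band ratio relative to DMSO-treated control, under 2-fold induction deemed insignificant.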
On the technique in general: A western blot detects proteins with antibodies after separation by electrophoresis.

The subject of data set [2] is hTERT-BJ. Kind of data set: Inhibition of mitotic progression in human hTERT-BJ cells transformed with hTert, small t, shRNAs against p53 and pRb and H-RasV12-ER assessed as increase in phosphorylated histone H3 (Ser10) level at 5 uM after 24 hrs by immunoblot analysis relative to control. The format is functional. The method in brief: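 Fully transformed BJ fibroblasts (hTert, small t, shRNAs to p53 and pRb, H-RasV12-ER) treated 24 h at 5 μM. Immunoblot protocol as for HeLa. pH3 (Ser10) band intensity expressed as fold of DMSO control; under 2-fold counted as insignificant.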

Data set [3] concerns hTERT-BJ. Kind of data set: Cell cycle arrest in human hTERT-BJ cells transformed with hTert, small t, shRNAs against p53 and pRb and H-RasV12-ER assessed as accumulation at sub-G1 phase at 5 uM after 48 hrs. The format is functional, cell-based. A digest of the protocol: (§1)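 Isogenic normal and fully transformed BJ fibroblasts (hTert, small t, shRNAs to p53 and pRb, H-RasV12-ER) exposed to 5 μM for 48 h. Percentage of cells in sub-G1 phase determined as a cell death measure.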

For data set [4], the system named is BJ. The data set is described as follows: Cell cycle arrest in human BJ cells assessed as accumulation at sub-G1 phase at 5 uM after 48 hrs. The format is cell-based. A digest of the protocol: as §1
Another data set concerns HCT-15. The data set is described as follows: Antitumor activity against human HCT15 cells xenografted in BALB/c athymic nu/nu mouse assessed as tumor growth inhibition at 60 mg/kg, iv bid administered every 4 days. The format is functional, organism-based. A digest of the protocol:
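Female BALB/c nu/nu mice bearing subcutaneous HCT15 xenografts (groups of 6). Paclitaxel 60 mg/kg given via tail vein twice every 4 days in ethanol:Tween 80:5% glucose (5:15:80). Tumor volumes tracked; mean ± SEM, two-way ANOVA vs vehicle.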
In general terms: In xenograft studies the graft and the host belong to different species.

For data set [5], the system named is HeLa. Kind of data set: Induction of autophagy in human HeLa cells assessed as increase in LC3-2 levels after 6 hrs by immunoblot analysis. The format is functional, cell-based. The method in brief:
(§2)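 HeLa cells treated 6 h with 0.625–10 μM test agent or chloroquine (1.25–100 μM), or DMSO. Lysis in 1% Triton buffer (pH 8.0) with protease and phosphatase inhibitors, 14% SDS-PAGE, immunoblot for LC3, pH3 (Ser10) and β-actin. Band intensity ratios (LC3-II/LC3-I; pH3) expressed relative to DMSO control.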

For data set [6], the system named is HeLa. Kind of data set: Induction of autophagy in human HeLa cells assessed as increase in LC3 puncta at 2.5 uM after 6 hrs by DAPI staining-based immunofluorescence microscopy. In kind it is functional, cell-based. The method in brief: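 HeLa cells exposed to compound or DMSO for 6 h, then immunostained for LC3 with DAPI nuclear counterstain. Puncta formation scored by fluorescence imaging as a read-out of LC3-II.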

For data set [7], the system named is HeLa. The data set is described as follows: Inhibition of mitotic progression in human HeLa cells assessed as upregulation of phosphorylated histone H3 (Ser10) level after 6 hrs by immunoblot analysis. The format is functional, cell-based. A digest of the protocol: as §2
Data set [8] concerns HeLa. Kind of data set: Induction of mitotic arrest in human HeLa cells assessed as formation of misaligned chromosomes at 2.5 uM after 6 hrs by DAPI staining-based immunofluorescence analysis. In kind it is functional, cell-based.
For data set [9], the system named is HeLa. Kind of data set: Induction of mitotic arrest in human HeLa cells assessed as formation of disorganized spindles at 2.5 uM after 6 hrs by DAPI staining-based immunofluorescence analysis. In kind it is functional, cell-based.
Data set [10] deals with HeLa. The data set is described as follows: Induction of mitotic arrest in human HeLa cells assessed as formation of misaligned chromosomes at 15 to 25 uM after 6 hrs by DAPI staining-based immunofluorescence analysis. In kind it is functional, cell-based.
The test system of data set [11] is HeLa. The data set is described as follows: Induction of mitotic arrest in human HeLa cells assessed as formation of disorganized spindles at 15 to 25 uM after 6 hrs by DAPI staining-based immunofluorescence analysis. In kind it is functional, cell-based.
For data set [12], the system named is BJ. Kind of data set: Induction of apoptosis in human BJ cells transformed with hTert, small t, shRNAs against p53 and pRb and H-RasV12-ER assessed as activation of caspase-3/7 up to 5 uM after 48 hrs by caspase-Glo 3/7 luminescent assay. In kind it is functional, cell-based. A digest of the protocol: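 Normal and transformed BJ cells treated 48 h across a concentration series. Caspase-3/7 activity by Caspase-Glo 3/7 luminescence, normalized to viable cell number from MTT. Mean ± S.D., n=3; two-tailed unpaired t tests.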

Data set [13] has as its system HeLa. The data set is described as follows: Inhibition of colony formation in human HeLa cells after 7 days by plate colony counting method. The format is functional, cell-based.
The subject of data set [14] is HeLa. The data set is described as follows: Induction of mitotic arrest in human HeLa cells expressing GFP-tagged tubulin assessed as appearance of large vacuole like structures that filled out cytoplasmic area at 2.5 uM after 20 hrs by microscopic method. In kind it is functional, cell-based. A digest of the protocol:
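HeLa cells stably expressing GFP-tubulin exposed to compound or DMSO for 20 h. Cytoplasmic vacuole-like structures and mitotic arrest examined by high-resolution microscopy.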

Data set [15] can be described thus: Intrinsic clearance in pooled female rat liver microsomes assessed per mg protein at 3 uM preincubated for 5 mins followed by NADPH addition measured after 45 mins by LC-MS/MS method. In kind it is ADME, microsome. The conditions noted are these: read-out: CLH. The method in brief:
(§3)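 Pooled female or male rat liver microsomes (0.3 mg protein/mL) with substrate at final 3 μM in 0.1 M phosphate pH 7.4. Pre-incubated 5 min at 37 °C, then started with NADPH (final 1 mM). Sampled at 0–45 min in triplicate, quenched with cold acetonitrile plus internal standard. Parent measured by LC-MS/MS. Midazolam as positive control; no-NADPH negative control.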

Data set [16] is described as follows: Half life in pooled female rat liver microsomes at 3 uM preincubated for 5 mins followed by NADPH addition measured after 45 mins by LC-MS/MS method. The format is ADME, microsome. A digest of the protocol:
(§4)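 Pooled female or male rat liver microsomes (0.3 mg protein/mL) with 3 μM substrate in 0.1 M phosphate buffer pH 7.4, pre-incubated 5 min at 37 °C, started with 1 mM NADPH. Samples at 0-45 min quenched in cold acetonitrile with internal standard, analysed by LC-MS/MS. Triplicates; midazolam positive control, no-NADPH negative control.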
Background: Microsomes from liver hold many membrane-bound enzymes, among them those of drug oxidation.

Data set [17] can be described thus: Half life in pooled male rat liver microsomes at 3 uM preincubated for 5 mins followed by NADPH addition measured after 45 mins by LC-MS/MS method. The format is ADME, microsome. A digest of the protocol: as §4
Data set [18] is described as follows: Intrinsic clearance in pooled male rat liver microsomes assessed per mg protein at 3 uM preincubated for 5 mins followed by NADPH addition measured after 45 mins by LC-MS/MS method. The format is ADME, microsome. The conditions noted are these: read-out: CLH. The method in brief:
as §3

The results in this text go back to ChEMBL document CHEMBL4270554, “Discovery of the cancer cell selective dual acting anti-cancer agent (Z)-2-(1H-indol-3-yl)-3-(isoquinolin-5-yl)acrylonitrile (A131)” (Eur J Med Chem, 2018).

As usually defined, the half-life is how long it takes for the measured level to halve. Higher therefore signals slow decline.

Activity calls are given as the source filed them. The rule behind the calls is not given here.

With `N#C/C(=C\c1cccc2ncccc12)c1c[nH]c2ccccc12`, the “fold change (FC)” value with hTERT-BJ [1] was found to be 0.7; in the data set on hTERT-BJ [2] it was 10.5. Further, the outcome with hTERT-BJ [3] was Active. Also, the Activity result in the data set with BJ [4] is given as “Toxic”.
As for `CC(=O)O[C@H]1C(=O)[C@@]2(C)[C@H]([C@H](OC(=O)c3ccccc3)[C@]3(O)C[C@H](OC(=O)[C@H](O)[C@@H](NC(=O)c4ccccc4)c4ccccc4)C(C)=C1C3(C)C)[C@]1(OC(C)=O)CO[C@@H]1C[C@@H]2O`, the TGI entry in the data set on HCT-15 was “inactive”.
With `N#C/C(=C/c1cccc2cnccc12)c1nc2ccccc2[nH]1`, the “fold change (FC)” value in the data set on hTERT-BJ [1] is recorded as 1.2; in the data set on hTERT-BJ [2] it was 1.1. The outcome in the data set with hTERT-BJ [3] was inactive. Besides, the Activity result in the data set on BJ [4] is recorded as “Non-Toxic”.
`N#C/C(=C\c1cccc2cnccc12)c1c[nH]c2ccccc12`: the Activity result in the data set with HeLa [5] and with HeLa [13] was “Dose-dependent effect” in each case. Besides, the result in the data set on HeLa [6], in the data set on HeLa [8], in the data set with HeLa [9], in the data set on HeLa [10], with HeLa [11] and in the data set on hTERT-BJ [3] was Active. Moreover, the result in the data set on BJ [12] and in the data set with HeLa [14] was Active. For the same compound, the inhibition result in the data set on HeLa [7] was “Dose-dependent effect”.
Consider `N#C/C(=C\c1cccc2cnccc12)c1c[nH]c2ccc(Br)cc12`, for which the microsomal CLint at 3 µM was determined as 53 µL/min/mg in data set [15] and 118 µL/min/mg in data set [18]. Besides, the “fold change (FC)” value with hTERT-BJ [1] was found to be 4; in the data set on hTERT-BJ [2], 2.1. In addition, the results for the half-life at 3 µM in data set [16] and in [17] were 43.8 min and 19.6 min, respectively.
Regarding `COCCOc1ccc2[nH]cc(/C(C#N)=C/c3cccc4cnccc34)c2c1`, the “fold change (FC)” value in the data set with hTERT-BJ [1] was determined as 3.2; in the data set with hTERT-BJ [2], 1.6. For the same compound, in the data set with hTERT-BJ [3], the outcome was inactive. Further, the Activity entry with BJ [4] is listed as “Non-Toxic”.
`COc1ccc2[nH]cc(/C(C#N)=C/c3cccc4cnccc34)c2c1`: the figures for the microsomal CLint at 3 µM in [15] and in data set [18] were 66 µL/min/mg and 106 µL/min/mg, respectively. Moreover, the “fold change (FC)” value is given as 3.2 in the data set with hTERT-BJ [1] and 3 in the data set with hTERT-BJ [2]. Besides, the figures for the half-life at 3 µM in [16] and in data set [17] were 33.4 min and 21.8 min, respectively.
As to `N#C/C(=C\c1cccc2cnccc12)c1c[nH]c2ccc(OCCCN3CCCC3)cc12`, the “fold change (FC)” value in the data set with hTERT-BJ [1] was found to be 6; in the data set on hTERT-BJ [2], 0.9. For the same compound, the outcome in the data set with hTERT-BJ [3] was inactive. Besides, the Activity result in the data set with BJ [4] is given as “Non-Toxic”.
With `C(=C\c1c[nH]c2ccccc12)/c1cccc2cnccc12`, the “fold change (FC)” value was 5.4 in the data set with hTERT-BJ [1] and 1.3 with hTERT-BJ [2]. The result in the data set with hTERT-BJ [3] was inactive. For the same compound, the Activity entry with BJ [4] is on record as “Non-Toxic”.
On to `N#C/C(=C\c1cncc2ccccc12)c1c[nH]c2ccccc12`, for which the entries for the “fold change (FC)” value in the data set on hTERT-BJ [1] and with hTERT-BJ [2] were 0.7 and 1.3, respectively. In the data set with hTERT-BJ [3], the result was inactive. The Activity entry with BJ [4] is recorded as “Non-Toxic”.
